# Legend:
# Escherichia coli [1] = experiment: Antimicrobial activity against Escherichia coli at 500 ug/disc after 24 hrs by disc diffusion method; type: functional; conditions: read-out: DIZ
# Escherichia coli [2] = experiment: Antimicrobial activity against Escherichia coli at 1000 ug/disc after 24 hrs by disc diffusion method; type: functional; conditions: read-out: DIZ
# Bacillus subtilis [3] = experiment: Antimicrobial activity against Bacillus subtilis at 500 ug/disc after 24 hrs by disc diffusion method; type: functional; conditions: read-out: DIZ
# Bacillus subtilis [4] = experiment: Antimicrobial activity against Bacillus subtilis at 1000 ug/disc after 24 hrs by disc diffusion method; type: functional; conditions: read-out: DIZ
# [5] = tested on: Staphylococcus epidermidis; experiment: Antimicrobial activity against Staphylococcus epidermidis at 500 ug/disc after 24 hrs by disc diffusion method; type: functional; conditions: read-out: DIZ
# [6] = tested on: Staphylococcus epidermidis; experiment: Antimicrobial activity against Staphylococcus epidermidis at 1000 ug/disc after 24 hrs by disc diffusion method; type: functional; conditions: read-out: DIZ
# Klebsiella pneumoniae [7] = experiment: Antimicrobial activity against Klebsiella pneumoniae at 500 ug/disc after 24 hrs by disc diffusion method; type: functional; conditions: read-out: DIZ
# Klebsiella pneumoniae [8] = experiment: Antimicrobial activity against Klebsiella pneumoniae at 1000 ug/disc after 24 hrs by disc diffusion method; type: functional; conditions: read-out: DIZ
# Listeria monocytogenes [9] = experiment: Antimicrobial activity against Listeria monocytogenes at 500 ug/disc after 24 hrs by disc diffusion method; type: functional; conditions: read-out: DIZ
# Listeria monocytogenes [10] = experiment: Antimicrobial activity against Listeria monocytogenes at 1000 ug/disc after 24 hrs by disc diffusion method; type: functional; conditions: read-out: DIZ
# Salmonella typhimurium [11] = experiment: Antimicrobial activity against Salmonella Typhimurium at 500 ug/disc after 24 hrs by disc diffusion method; type: functional, Salmonella enterica subsp. enterica serovar Typhimurium; conditions: Salmonella enterica, read-out: DIZ
# Salmonella typhimurium [12] = experiment: Antimicrobial activity against Salmonella Typhimurium at 1000 ug/disc after 24 hrs by disc diffusion method; type: functional, Salmonella enterica subsp. enterica serovar Typhimurium; conditions: Salmonella enterica, read-out: DIZ
# Staphylococcus aureus [13] = experiment: Antimicrobial activity against Staphylococcus aureus at 500 ug/disc after 24 hrs by disc diffusion method; type: functional; conditions: read-out: DIZ
# Summary of the method: (§1)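 Disc diffusion on 2.4% Mueller-Hinton agar inoculated with the strain. Paper discs 6 mm across were loaded with test compound and placed on the agar. Plates were incubated at 37 °C for 24 h. Read-out was the diameter of the inhibition zone in mm.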
# Staphylococcus aureus [14] = experiment: Antimicrobial activity against Staphylococcus aureus at 1000 ug/disc after 24 hrs by disc diffusion method; type: functional; conditions: read-out: DIZ
# Staphylococcus aureus [15] = experiment: Antimicrobial activity against methicillin-resistant Staphylococcus aureus strain 1 TB3G at 500 ug/disc after 24 hrs by disc diffusion method; type: functional; conditions: read-out: DIZ; summary of the method: as §1
# Staphylococcus aureus [16] = experiment: Antimicrobial activity against methicillin-resistant Staphylococcus aureus strain 1 TB3G at 1000 ug/disc after 24 hrs by disc diffusion method; type: functional; conditions: read-out: DIZ; summary of the method: as §1
# Staphylococcus aureus [17] = experiment: Antimicrobial activity against methicillin-resistant Staphylococcus aureus strain 2 TB4G at 500 ug/disc after 24 hrs by disc diffusion method; type: functional; conditions: read-out: DIZ; summary of the method: as §1
# Staphylococcus aureus [18] = experiment: Antimicrobial activity against methicillin-resistant Staphylococcus aureus strain 2 TB4G at 1000 ug/disc after 24 hrs by disc diffusion method; type: functional; conditions: read-out: DIZ; summary of the method: as §1
# Staphylococcus aureus [19] = experiment: Antimicrobial activity against methicillin-resistant Staphylococcus aureus strain 4 TB5G at 500 ug/disc after 24 hrs by disc diffusion method; type: functional; conditions: read-out: DIZ; summary of the method: as §1
# Staphylococcus aureus [20] = experiment: Antimicrobial activity against methicillin-resistant Staphylococcus aureus strain 4 TB5G at 1000 ug/disc after 24 hrs by disc diffusion method; type: functional; conditions: read-out: DIZ; summary of the method: as §1
# Escherichia coli [21] = experiment: Antimicrobial activity against Escherichia coli after 24 hrs by microdilution method; type: functional
# Summary of the method: (§2)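 Growth was judged by turbidity, and the MIC was taken as the minimum concentration giving the lowest growth. Amikacin served as reference.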
# Bacillus subtilis [22] = experiment: Antimicrobial activity against Bacillus subtilis after 24 hrs by microdilution method; type: functional; summary of the method: as §2
# [23] = tested on: Staphylococcus epidermidis; experiment: Antimicrobial activity against Staphylococcus epidermidis after 24 hrs by microdilution method; type: functional; summary of the method: as §2
# Klebsiella pneumoniae [24] = experiment: Antimicrobial activity against Klebsiella pneumoniae after 24 hrs by microdilution method; type: functional; summary of the method: as §2
# Listeria monocytogenes [25] = experiment: Antimicrobial activity against Listeria monocytogenes after 24 hrs by microdilution method; type: functional; summary of the method: as §2
# Salmonella typhimurium [26] = experiment: Antimicrobial activity against Salmonella Typhimurium after 24 hrs by microdilution method; type: functional, Salmonella enterica subsp. enterica serovar Typhimurium; conditions: Salmonella enterica; summary of the method: as §2
# Staphylococcus aureus [27] = experiment: Antimicrobial activity against Staphylococcus aureus after 24 hrs by microdilution method; type: functional; summary of the method: as §2
# Staphylococcus aureus [28] = experiment: Antimicrobial activity against methicillin-resistant Staphylococcus aureus strain 1 TB3G after 24 hrs by microdilution method; type: functional
# Summary of the method: (§3)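 Growth was judged by turbidity. The MIC was taken as the lowest concentration giving the lowest growth.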
# Staphylococcus aureus [29] = experiment: Antimicrobial activity against methicillin-resistant Staphylococcus aureus strain 2 TB4G after 24 hrs by microdilution method; type: functional; summary of the method: as §3
# Staphylococcus aureus [30] = experiment: Antimicrobial activity against methicillin-resistant Staphylococcus aureus strain 4 TB5G after 24 hrs by microdilution method; type: functional; summary of the method: as §3
# A549 [31] = experiment: Cytotoxicity against human A549 cells assessed as cell death at 1 ug after 48 hrs by MTT assay; type: functional
# Summary of the method: (§4)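 A549 cells were grown in DMEM with 2 mmol L-glutamine, 10% FBS, penicillin (50 IU/mL) and streptomycin, at 37 °C and 5% CO2. 1×10^4 cells/well were plated and treated 24 h later with compound diluted in medium for 48 h. Controls were DMSO-matched and untreated wells. MTT 0.4 mg/mL in PBS was added for 4 h in the dark, then DMSO for 4 h. A540 was read and reported as % live cells relative to untreated.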
# A549 [32] = experiment: Cytotoxicity against human A549 cells assessed as cell death at 2 ug after 48 hrs by MTT assay; type: functional; summary of the method: as §4
# A549 [33] = experiment: Cytotoxicity against human A549 cells assessed as cell death at 5 ug after 48 hrs by MTT assay; type: functional; summary of the method: as §4
# A549 [34] = experiment: Cytotoxicity against human A549 cells assessed as cell death at 10 ug after 48 hrs by MTT assay; type: functional; summary of the method: as §4
# A549 [35] = experiment: Cytotoxicity against human A549 cells assessed as cell death at 25 ug after 48 hrs by MTT assay; type: functional; summary of the method: as §4
# A549 [36] = experiment: Cytotoxicity against human A549 cells after 48 hrs by MTT assay; type: functional, cell-based; conditions: A549, 48 h
# Summary of the method: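 A549 cells were kept in DMEM with 2 mM L-glutamine, 10% FBS, penicillin 50 IU/mL and streptomycin at 37 °C under 5% CO2. 1×10^4 cells per well were treated 24 h after seeding with compounds diluted in medium for 48 h. MTT (0.4 mg/mL in PBS) was added for 4 h in the dark, formazan was dissolved in DMSO for 4 h and absorbance read at 540 nm. Viability was expressed as % of untreated cells, and IC50 was derived.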
SMILES,zone of inhibition at 500 µg/disc (Escherichia coli [1]) [mm],zone of inhibition at 1000 µg/disc (Escherichia coli [2]) [mm],zone of inhibition at 500 µg/disc (Bacillus subtilis [3]) [mm],zone of inhibition at 1000 µg/disc (Bacillus subtilis [4]) [mm],zone of inhibition at 500 µg/disc [5] [mm],zone of inhibition at 1000 µg/disc [6] [mm],zone of inhibition at 500 µg/disc (Klebsiella pneumoniae [7]) [mm],zone of inhibition at 1000 µg/disc (Klebsiella pneumoniae [8]) [mm],zone of inhibition at 500 µg/disc (Listeria monocytogenes [9]) [mm],zone of inhibition at 1000 µg/disc (Listeria monocytogenes [10]) [mm],zone of inhibition at 500 µg/disc (Salmonella typhimurium [11]) [mm],zone of inhibition at 1000 µg/disc (Salmonella typhimurium [12]) [mm],zone of inhibition at 500 µg/disc (Staphylococcus aureus [13]) [mm],zone of inhibition at 1000 µg/disc (Staphylococcus aureus [14]) [mm],Activity (A549 [31]) [%],Activity (A549 [32]) [%],Activity (A549 [33]) [%],Activity (A549 [34]) [%],Activity (A549 [35]) [%],IC50 (A549 [36]) [µM],also measured
CC(C)CC(=O)O[C@@H](c1ccccc1)c1cc(O)c(C(=O)O)c(=O)[nH]1,9,18,5,12,11,18,13,20,10,18,11,19,7,16,9.53,25.23,47.69,77.23,82.46,9,zone of inhibition at 500 µg/disc (Staphylococcus aureus [15]): 5 mm; zone of inhibition at 1000 µg/disc (Staphylococcus aureus [16]): 10 mm; zone of inhibition at 500 µg/disc (Staphylococcus aureus [17]): 7 mm; zone of inhibition at 1000 µg/disc (Staphylococcus aureus [18]): 12 mm; zone of inhibition at 500 µg/disc (Staphylococcus aureus [19]): 6 mm; zone of inhibition at 1000 µg/disc (Staphylococcus aureus [20]): 10 mm; MIC (Escherichia coli [21]): 25 µg/mL; MIC (Bacillus subtilis [22]): 50 µg/mL; MIC [23]: 100 µg/mL; MIC (Klebsiella pneumoniae [24]): 100 µg/mL; MIC (Listeria monocytogenes [25]): > 100 µg/mL; MIC (Salmonella typhimurium [26]): > 100 µg/mL; MIC (Staphylococcus aureus [27]): > 100 µg/mL; MIC (Staphylococcus aureus [28]): > 100 µg/mL; MIC (Staphylococcus aureus [29]): > 100 µg/mL; MIC (Staphylococcus aureus [30]): > 100 µg/mL
COc1cc([C@@H]2c3cc4c(cc3[C@@H](O[C@@H]3O[C@@H]5CO[C@@H](C)O[C@H]5[C@H](O)[C@H]3O)[C@H]3COC(=O)[C@H]23)OCO4)cc(OC)c1O [ETOPOSIDE],–,–,–,–,–,–,–,–,–,–,–,–,–,–,5.54,9.12,25.91,55.33,69.48,11,–
CC(C)CC(=O)O[C@H](c1ccccc1)c1cc(O)c(C(=O)O)c(=O)[nH]1,10,18,8,15,12,20,9,20,7,15,9,20,11,18,10.46,30.76,44.92,77.84,78.76,8,zone of inhibition at 500 µg/disc (Staphylococcus aureus [15]): 7 mm; zone of inhibition at 1000 µg/disc (Staphylococcus aureus [16]): 13 mm; zone of inhibition at 500 µg/disc (Staphylococcus aureus [17]): 6 mm; zone of inhibition at 1000 µg/disc (Staphylococcus aureus [18]): 10 mm; zone of inhibition at 500 µg/disc (Staphylococcus aureus [19]): 5 mm; zone of inhibition at 1000 µg/disc (Staphylococcus aureus [20]): 11 mm; MIC (Escherichia coli [21]): 50 µg/mL; MIC (Bacillus subtilis [22]): 100 µg/mL; MIC [23]: 25 µg/mL; MIC (Klebsiella pneumoniae [24]): > 100 µg/mL; MIC (Listeria monocytogenes [25]): 100 µg/mL; MIC (Salmonella typhimurium [26]): > 100 µg/mL; MIC (Staphylococcus aureus [27]): > 100 µg/mL; MIC (Staphylococcus aureus [28]): > 100 µg/mL; MIC (Staphylococcus aureus [29]): > 100 µg/mL; MIC (Staphylococcus aureus [30]): > 100 µg/mL
